These results are taken from ChEMBL document CHEMBL1129405, “In vitro and in vivo evaluation of 6-azido-2',3'-dideoxy-2'-fluoro-beta-D-arabinofuranosylpurine and N6-methyl-2',3'-dideoxy-2'-fluoro-beta-D-arabinofuranosyladenine as prodrugs of the anti-HIV nucleosides 2'-F-ara-ddA and 2'-F-ara-ddI” (J Med Chem, 1996).

Each structure is given as a SMILES string.

Data set [1] concerns Mus musculus. The experiment in a line: The ratio of AUC / dose (mM.h/umol)/kg at 112 mg/kg dose after intravenous administration in mice serum. It counts as ADME, organism-based. Further details: dose 112 mg/kg, route intravenous. Particulars: in vivo. The method, boiled down:
(§1)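 Female NIH-Swiss mice (24-28 g), tail-vein injection of 112 mg/kg (437 µmol/kg) in saline (15 mg/mL); three mice per time point, ether anesthesia, exsanguination by heart puncture; serum and brain (homogenized 1:1 g:mL in ice-cold isotonic 0.05 M phosphate, pH 7.4) assayed by HPLC, UV 260 nm. Noncompartmental analysis of mean concentrations; AUC by Lagrange interpolation, extrapolated via terminal slope (last 3-5 points); t1/2 = 0.693/λz; AUC normalized to µmol/kg dose.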

In data set [2] the test system is Mus musculus. Nature of the data set: The ratio of AUC / dose (mM.h/uMol)/kg at 112 mg/kg dose after oral administration in mice serum; AUC/Dose (uM). It counts as ADME, organism-based. Further details: dose 112 mg/kg, route oral. Particulars: in vivo.
The test system of data set [3] is Mus musculus. Nature of the data set: The ratio of AUC / dose (mM.h/uMol)/kg at 112 mg/kg dose after intravenous administration in mice brain; AUC/Dose (uM). It counts as ADME, organism-based. Also noted: dose 112 mg/kg, route intravenous. Particulars: in vivo. In outline: as §1
The test system of data set [4] is Mus musculus. The experiment in a line: The ratio of AUC / dose (mM.h/uMol)/kg at 112 mg/kg dose after intravenous administration in mice serum; AUC/Dose (uM). It counts as ADME, organism-based. Also noted: dose 112 mg/kg, route intravenous. Particulars: in vivo. The method, boiled down:
as §1

Data set [5] concerns Mus musculus. The experiment in a line: t1/2 was measured at 55 mg/kg dose by oral administration in mice brain; t1/2 (h); not detected. Further details: dose 55 mg/kg, route oral. The class given is ADME, organism-based. Particulars: in vivo.
Data set [6] is described as follows: The ratio of AUC /dose(uM). It counts as ADME.
Data set [7] in a line: (§2) The ratio of AUC /dose (uM). It counts as ADME.
Data set [8] in a line: (§3) The ratio of AUC /dose(uM); not detected. It counts as ADME.
The subject of data set [9] is Mus musculus. The experiment in a line: Pharmacokinetic parameter AUC was measured at 112 mg/kg dose by intravenous administration in mice brain; AUC (mM.h); not detected. The class given is ADME, organism-based. Further details: dose 112 mg/kg, route intravenous. Particulars: in vivo. The method, boiled down: as §1
A short description of data set [10]: as §2. It counts as ADME. This is another data set of the same source.
In data set [11] the test system is Mus musculus. The experiment in a line: t1/2 was measured AT 112 mg/kg dose by intravenous administration in mice brain; not detected. Particulars: in vivo.
Data set [12] can be described thus: as §3. The class given is ADME. The source holds these as a separate data set.
The subject of data set [13] is Mus musculus. Nature of the data set: Pharmacokinetic parameter AUC was measured at 112 mg/kg dose by intravenous administration using FMAddA as substrate in mice brain; AUC 0-r (mM.h); not detected. It counts as ADME, organism-based. Further details: dose 112 mg/kg, route intravenous. Particulars: in vivo. In outline: as §1
Data set [14] deals with Mus musculus. Nature of the data set: Pharmacokinetic parameter AUC was measured at 55 mg/kg dose by oral in mice brain; AUC (mM.h); not detected. Particulars: in vivo. It counts as ADME, organism-based. Further details: dose 55 mg/kg, route oral.

`[N-]=[N+]=Nc1ncnc2c1ncn2C1OC(CO)CC1F` (stereo not drawn): the Ratio worked out at 1.01 in data set [1], 0.19 in data set [2] and 0.06 in data set [3].
Consider `CNc1ncnc2c1ncn2C1OC(CO)CC1F` (stereo not drawn), for which the Ratio in data set [4] was determined as 0.68; in data set [3] it was 0.09.
As to `OCC1CC(F)C(n2cnc3c(O)ncnc32)O1` (stereo not drawn), the T1/2 result in data set [5] and in data set [11] was “Not detected” in each case. Further, the Ratio in data set [6] is on record as 0.046; in data set [7], 0.13; in [8], “Not detected”; in [10], 0.48; in [12], “Not detected”. For the same molecule, the AUC result in data set [9], in data set [13] and in data set [14] was “Not detected” throughout.
For `Nc1ncnc2c1ncn2[C@@H]1O[C@H](CO)C[C@@H]1F` [LODENOSINE], the Ratio was 0.04 in data set [4], 0.005 in [2] and 0.02 in data set [3].
